Legend:
Renin [1] = biological target: T1, Renin (Homo sapiens, UniProt P00797); test: Inhibition of human recombinant renin using Q-FRET substrate after 3 hrs by fluorescence assay
T1 sequence (P00797 whole entry): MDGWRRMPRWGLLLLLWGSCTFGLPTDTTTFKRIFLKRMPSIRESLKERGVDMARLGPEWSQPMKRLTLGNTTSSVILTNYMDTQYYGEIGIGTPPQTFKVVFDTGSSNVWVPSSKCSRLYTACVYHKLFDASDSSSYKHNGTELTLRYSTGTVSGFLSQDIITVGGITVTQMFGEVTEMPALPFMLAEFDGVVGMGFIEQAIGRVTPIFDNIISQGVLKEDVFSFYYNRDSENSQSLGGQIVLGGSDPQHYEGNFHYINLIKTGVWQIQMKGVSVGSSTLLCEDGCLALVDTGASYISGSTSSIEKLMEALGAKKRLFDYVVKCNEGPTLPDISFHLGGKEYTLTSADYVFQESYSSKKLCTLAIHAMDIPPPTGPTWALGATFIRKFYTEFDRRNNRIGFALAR

[2] = Oral bioavailability in Sprague-Dawley rat at 3 mg/kg; assay type: ADME, organism-based; conditions: in vivo
CYP3A4 [3] = biological target: T2, CYP3A4 (Homo sapiens, UniProt P08684); test: Reversible inhibition of CYP3A4 assessed as conversion of testosterone to 6-beta-hydroxytestosterone at 10 uM relative to control; assay type: ADME; conditions: probe testosterone
T2 sequence (P08684 whole entry): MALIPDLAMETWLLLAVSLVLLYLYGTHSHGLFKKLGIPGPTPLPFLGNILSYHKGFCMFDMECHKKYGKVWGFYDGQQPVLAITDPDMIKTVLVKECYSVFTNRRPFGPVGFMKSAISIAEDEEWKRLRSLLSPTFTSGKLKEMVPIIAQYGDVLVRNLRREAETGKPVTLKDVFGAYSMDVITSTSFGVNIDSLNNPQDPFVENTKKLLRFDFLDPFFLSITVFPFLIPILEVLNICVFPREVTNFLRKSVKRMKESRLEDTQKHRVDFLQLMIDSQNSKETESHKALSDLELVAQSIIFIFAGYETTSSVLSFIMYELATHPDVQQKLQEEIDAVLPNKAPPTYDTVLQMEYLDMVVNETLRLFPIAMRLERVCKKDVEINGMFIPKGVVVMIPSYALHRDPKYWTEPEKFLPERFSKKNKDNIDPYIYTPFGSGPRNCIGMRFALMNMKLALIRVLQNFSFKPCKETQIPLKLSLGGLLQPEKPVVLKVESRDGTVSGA

CYP3A4 [4] = biological target: T2, CYP3A4; test: Time dependent inhibition of CYP3A4 assessed as conversion of testosterone to 6-beta-hydroxytestosterone at 10 uM relative to control; assay type: ADME; conditions: probe testosterone
Summary of the method: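 Rate of CYP3A4 conversion of testosterone (250 μM) to 6-β-hydroxytestosterone measured before and after a 30 min incubation with compound at 10 μM (in DMSO). Difference expressed as % loss.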

Renin [5] = biological target: T1, Renin; test: Inhibition of renin in human plasma using Q-FRET substrate pretreated for 10 mins before substrate addition measured after 1 hr
[6] = biological target: Voltage-gated inwardly rectifying potassium channel KCNH2 (Homo sapiens, UniProt Q12809); test: Inhibition of human ERG
Sequence of Voltage-gated inwardly rectifying potassium channel KCNH2 (Q12809 whole entry): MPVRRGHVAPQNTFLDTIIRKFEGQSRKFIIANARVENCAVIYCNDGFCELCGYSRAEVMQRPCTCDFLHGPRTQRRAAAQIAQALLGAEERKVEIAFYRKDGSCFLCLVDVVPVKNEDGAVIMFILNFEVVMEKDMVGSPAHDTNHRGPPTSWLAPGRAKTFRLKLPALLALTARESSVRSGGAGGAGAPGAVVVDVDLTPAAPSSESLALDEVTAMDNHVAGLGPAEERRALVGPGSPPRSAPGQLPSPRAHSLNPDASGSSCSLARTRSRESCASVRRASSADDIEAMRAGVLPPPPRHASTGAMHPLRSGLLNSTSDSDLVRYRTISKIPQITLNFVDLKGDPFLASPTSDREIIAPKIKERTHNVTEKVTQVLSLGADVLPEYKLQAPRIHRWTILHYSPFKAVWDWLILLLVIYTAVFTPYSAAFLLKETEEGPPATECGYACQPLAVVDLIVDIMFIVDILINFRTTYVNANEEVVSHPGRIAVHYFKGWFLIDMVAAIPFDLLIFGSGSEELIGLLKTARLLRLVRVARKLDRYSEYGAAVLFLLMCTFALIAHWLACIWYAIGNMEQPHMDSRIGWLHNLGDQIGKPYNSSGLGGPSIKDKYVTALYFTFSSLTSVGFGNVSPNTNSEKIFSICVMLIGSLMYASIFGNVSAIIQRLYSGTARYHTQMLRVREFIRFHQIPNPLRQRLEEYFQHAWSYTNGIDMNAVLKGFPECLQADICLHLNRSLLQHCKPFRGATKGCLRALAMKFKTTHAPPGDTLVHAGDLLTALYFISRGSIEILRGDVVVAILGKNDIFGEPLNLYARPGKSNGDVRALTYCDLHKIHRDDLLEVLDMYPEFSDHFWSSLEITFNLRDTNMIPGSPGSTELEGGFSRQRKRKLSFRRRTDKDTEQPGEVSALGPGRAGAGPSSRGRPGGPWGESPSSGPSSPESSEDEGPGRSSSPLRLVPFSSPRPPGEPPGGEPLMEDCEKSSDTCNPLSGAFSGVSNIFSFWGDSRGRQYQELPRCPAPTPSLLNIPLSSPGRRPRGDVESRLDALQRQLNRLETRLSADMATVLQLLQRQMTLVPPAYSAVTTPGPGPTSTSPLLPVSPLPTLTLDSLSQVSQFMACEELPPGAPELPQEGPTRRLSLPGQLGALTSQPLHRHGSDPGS

[7] = Solubility of the compound in water; assay type: physicochemical; conditions: buffer
[8] = Clearance in Sprague-Dawley rat at 20 mg/kg, po and 5 mg/kg, iv; conditions: in vivo
[9] = Volume of distribution at steady state in Beagle dog at 3 mg/kg, po and 1 mg/kg, iv; assay type: ADME, organism-based, Canis lupus familiaris; conditions: in vivo, read-out: Vdss
[10] = Half life in Beagle dog at 3 mg/kg, po and 1 mg/kg, iv; assay type: ADME, organism-based, Canis lupus familiaris; conditions: in vivo
Rattus norvegicus [11] = test: Cardiotoxicity in cardiac electrophysiology rat model assessed as prolongation of QRS intervals at 10 mg/kg, iv after 0.5 hrs relative to baseline; assay type: toxicity, organism-based, Heart; parameters: dose 10 mg/kg, route intravenous; conditions: in vivo
Summary of the method: (§1)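 Rat electrophysiology model dosed at 10 mpk over 0.5 h. PR and QRS prolongation expressed as percentage change from baseline; plasma concentration (µM) recorded.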

Liver microsomes [12] = test: Covalent binding in human liver microsomes assessed per mg of protein at 10 uM after 60 mins in presence of NADPH; assay type: ADME, Microsome; conditions: 1 h
Summary of the method: (§2)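 Test compound at 10 μM was incubated for 60 min (n = 3) with human liver microsomes at 1 mg protein/mL, with or without 1 mM NADPH. Covalent binding reported as pmole eq/mg at 1 h.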

[13] = Clearance in cynomolgus monkey at 3 mg/kg, po and 1 mg/kg, iv; assay type: ADME, organism-based, Macaca fascicularis; conditions: in vivo
Canis familiaris [14] = test: Cardiotoxicity in anesthetized, vagotomized and ventilated Mongrel dog assessed as prolongation of QTc intervals at 10 mg/kg, iv after 1.5 hrs relative to baseline; assay type: toxicity, organism-based, Canis lupus familiaris; parameters: dose 10 mg/kg, route intravenous; conditions: in vivo
Summary of the method: (§3)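 Anesthetized, vagotomized, ventilated mongrel dogs received an iv infusion of 10 mpk over 1.5 h. QTc, PR and QRS intervals were recorded as percentage change from baseline, and plasma concentration (µM) was measured.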

Canis familiaris [15] = test: Cardiotoxicity in anesthetized, vagotomized and ventilated Mongrel dog assessed as prolongation of QRS intervals at 10 mg/kg, iv after 1.5 hrs relative to baseline; assay type: toxicity, organism-based, Canis lupus familiaris; parameters: dose 10 mg/kg, route intravenous; conditions: in vivo; summary of the method: as §3
[16] = AUC in Sprague-Dawley rat at 20 mg/kg, po; assay type: ADME, organism-based; parameters: dose 20 mg/kg, route oral; conditions: plasma
[17] = Clearance in Beagle dog at 3 mg/kg, po and 1 mg/kg, iv; assay type: ADME, organism-based, Canis lupus familiaris; conditions: in vivo
[18] = AUC in Beagle dog at 3 mg/kg, po; assay type: ADME, organism-based, Canis lupus familiaris; parameters: dose 3 mg/kg, route oral; conditions: plasma
Cytochrome P450 3A4 [19] = biological target: T3, Cytochrome P450 3A4 (Homo sapiens, UniProt P08684); test: Reversible inhibition of CYP3A4 assessed as conversion of testosterone to 6-beta-hydroxytestosterone; assay type: ADME
T3 sequence (P08684 whole entry): as the sequence (P08684 whole entry) above

[20] = Plasma concentration in cardiac electrophysiology rat model at 10 mg/kg, iv after 0.5 hrs; assay type: ADME, organism-based; parameters: dose 10 mg/kg, route intravenous; summary of the method: as §1
[21] = Half life in Sprague-Dawley rat at 20 mg/kg, po and 5 mg/kg, iv; conditions: in vivo
[22] = Volume of distribution at steady state in cynomolgus monkey at 3 mg/kg, po and 1 mg/kg, iv; assay type: ADME, organism-based, Macaca fascicularis; conditions: in vivo, read-out: Vdss
Rattus norvegicus [23] = test: Cardiotoxicity in cardiac electrophysiology rat model assessed as prolongation of PR intervals at 10 mg/kg, iv after 0.5 hrs relative to baseline; assay type: toxicity, organism-based, Heart; parameters: dose 10 mg/kg, route intravenous; conditions: in vivo; summary of the method: as §1
Rattus norvegicus [24] = test: Antihypertensive activity in double transgenic rat model assessed as reduction of blood pressure at 10 mg/kg, po; assay type: functional
[25] = Plasma concentration in anesthetized, vagotomized and ventilated Mongrel dog at 10 mg/kg, iv after 1.5 hrs; assay type: ADME, organism-based, Canis lupus familiaris; parameters: dose 10 mg/kg, route intravenous; summary of the method: as §3
[26] = AUC in cynomolgus monkey at 3 mg/kg, po; assay type: ADME, organism-based, Macaca fascicularis; parameters: dose 3 mg/kg, route oral; conditions: plasma
[27] = Volume of distribution at steady state in Sprague-Dawley rat at 20 mg/kg, po and 5 mg/kg, iv; conditions: in vivo, read-out: Vdss
Rattus norvegicus [28] = test: Antihypertensive activity in double transgenic rat model assessed as duration in reduction of blood pressure at 10 mg/kg, po; assay type: functional
Cytochrome P450 3A4 [29] = biological target: T3, Cytochrome P450 3A4; test: Time dependent inhibition of CYP3A4 assessed as conversion of testosterone to 6-beta-hydroxytestosterone; assay type: ADME
Summary of the method: (§4)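 Time-dependent CYP3A4 inhibition (testosterone to 6-β-hydroxytestosterone).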

[30] = Oral bioavailability in cynomolgus monkey at 3 mg/kg; assay type: ADME, organism-based, Macaca fascicularis; conditions: in vivo
[31] = Oral bioavailability in Sprague-Dawley rat at 20 mg/kg; assay type: ADME, organism-based; conditions: in vivo
[32] = Oral bioavailability in Beagle dog at 3 mg/kg; assay type: ADME, organism-based, Canis lupus familiaris; conditions: in vivo
[33] = Half life in cynomolgus monkey at 3 mg/kg, po and 1 mg/kg, iv; assay type: ADME, organism-based, Macaca fascicularis; conditions: in vivo
Canis familiaris [34] = test: Cardiotoxicity in anesthetized, vagotomized and ventilated Mongrel dog assessed as prolongation of PR intervals at 10 mg/kg, iv after 1.5 hrs relative to baseline; assay type: toxicity, organism-based, Canis lupus familiaris; parameters: dose 10 mg/kg, route intravenous; conditions: in vivo; summary of the method: as §3
Cytochrome P450 3A4 [35] = biological target: T3, Cytochrome P450 3A4; test: Time dependent inhibition of CYP3A4 assessed as conversion of testosterone to 6-beta-hydroxytestosterone preincubated for 30 mins; assay type: ADME; summary of the method: as §4
Liver microsomes [36] = test: Covalent binding in human liver microsomes assessed per mg of protein at 10 uM after 60 mins in absence of NADPH; assay type: ADME, Microsome; conditions: 1 h; summary of the method: as §2
[37] = biological target: Sodium channel protein type 5 subunit alpha (Homo sapiens, UniProt Q14524); test: Inhibition of human Nav1.5
[38] = biological target: Voltage-dependent L-type calcium channel subunit alpha-1C (Homo sapiens, UniProt Q13936); test: Inhibition of human Cav1.2
Sequence of Voltage-dependent L-type calcium channel subunit alpha-1C (Q13936 whole entry): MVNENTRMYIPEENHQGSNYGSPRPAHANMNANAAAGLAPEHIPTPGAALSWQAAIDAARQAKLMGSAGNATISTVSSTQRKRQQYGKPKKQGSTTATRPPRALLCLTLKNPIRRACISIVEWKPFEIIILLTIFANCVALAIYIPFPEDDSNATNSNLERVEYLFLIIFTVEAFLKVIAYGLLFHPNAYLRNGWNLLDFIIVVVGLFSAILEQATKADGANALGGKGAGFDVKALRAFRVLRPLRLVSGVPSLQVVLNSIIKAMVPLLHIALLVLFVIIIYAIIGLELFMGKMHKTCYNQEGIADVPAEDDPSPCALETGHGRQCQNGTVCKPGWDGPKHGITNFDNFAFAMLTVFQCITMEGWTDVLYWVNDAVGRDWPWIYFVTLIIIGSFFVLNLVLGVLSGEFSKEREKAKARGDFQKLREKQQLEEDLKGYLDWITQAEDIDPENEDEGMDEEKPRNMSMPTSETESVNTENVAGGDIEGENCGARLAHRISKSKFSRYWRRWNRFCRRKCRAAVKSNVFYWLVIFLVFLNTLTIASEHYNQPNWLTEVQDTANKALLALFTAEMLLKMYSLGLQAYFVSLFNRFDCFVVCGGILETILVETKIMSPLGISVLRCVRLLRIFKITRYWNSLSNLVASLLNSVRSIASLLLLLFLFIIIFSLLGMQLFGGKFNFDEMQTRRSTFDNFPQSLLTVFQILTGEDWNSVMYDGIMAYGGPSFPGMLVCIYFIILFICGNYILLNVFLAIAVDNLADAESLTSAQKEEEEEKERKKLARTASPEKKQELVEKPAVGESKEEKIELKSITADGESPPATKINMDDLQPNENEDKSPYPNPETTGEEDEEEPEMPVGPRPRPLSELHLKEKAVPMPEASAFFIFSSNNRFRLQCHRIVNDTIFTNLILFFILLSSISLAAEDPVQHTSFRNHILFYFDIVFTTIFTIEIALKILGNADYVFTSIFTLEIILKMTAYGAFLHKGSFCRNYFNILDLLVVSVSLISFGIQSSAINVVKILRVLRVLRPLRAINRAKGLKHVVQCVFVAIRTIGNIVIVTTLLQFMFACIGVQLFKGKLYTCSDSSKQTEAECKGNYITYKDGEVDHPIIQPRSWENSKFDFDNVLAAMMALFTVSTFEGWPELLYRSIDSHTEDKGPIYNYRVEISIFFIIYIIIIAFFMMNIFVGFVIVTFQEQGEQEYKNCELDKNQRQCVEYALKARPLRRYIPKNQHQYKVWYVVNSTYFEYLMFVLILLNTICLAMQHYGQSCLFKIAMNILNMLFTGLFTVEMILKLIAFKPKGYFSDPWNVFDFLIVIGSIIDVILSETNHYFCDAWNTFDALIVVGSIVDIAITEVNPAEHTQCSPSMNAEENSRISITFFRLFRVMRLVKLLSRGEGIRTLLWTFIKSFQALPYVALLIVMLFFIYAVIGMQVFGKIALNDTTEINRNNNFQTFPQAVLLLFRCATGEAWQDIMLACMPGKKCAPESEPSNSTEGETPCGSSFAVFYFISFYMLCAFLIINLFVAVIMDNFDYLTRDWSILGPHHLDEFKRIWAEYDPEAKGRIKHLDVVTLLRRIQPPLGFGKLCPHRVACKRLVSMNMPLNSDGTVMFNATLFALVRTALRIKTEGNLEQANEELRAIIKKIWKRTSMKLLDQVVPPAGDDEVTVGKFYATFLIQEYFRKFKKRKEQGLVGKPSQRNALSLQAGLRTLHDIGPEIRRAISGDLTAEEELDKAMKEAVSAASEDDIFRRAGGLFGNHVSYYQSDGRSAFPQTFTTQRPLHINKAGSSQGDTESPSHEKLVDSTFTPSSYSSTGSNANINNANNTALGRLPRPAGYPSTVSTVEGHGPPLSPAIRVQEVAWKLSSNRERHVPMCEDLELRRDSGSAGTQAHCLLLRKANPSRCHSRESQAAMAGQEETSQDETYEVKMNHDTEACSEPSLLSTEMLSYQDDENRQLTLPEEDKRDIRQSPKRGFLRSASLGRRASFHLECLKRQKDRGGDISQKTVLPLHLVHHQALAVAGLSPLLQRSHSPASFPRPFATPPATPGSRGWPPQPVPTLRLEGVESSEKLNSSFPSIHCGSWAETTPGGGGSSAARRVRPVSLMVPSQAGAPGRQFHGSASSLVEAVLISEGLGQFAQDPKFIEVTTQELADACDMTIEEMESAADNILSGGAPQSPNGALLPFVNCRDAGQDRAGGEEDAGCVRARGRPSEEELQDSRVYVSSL

[39] = Oral bioavailability in Sprague-Dawley rat at 30 mg/kg; assay type: ADME, organism-based; conditions: in vivo

## Cn1ccc([C@H]2CCNC[C@@H]2C(=O)N(Cc2cn(Cc3cccnc3)c3cccc(F)c23)C2CC2)cc1=O
Renin [1]
  IC50: 0.88 nM
[2]
  bioavailability: 0%
CYP3A4 [3]
  activity % at 10 µM: 61%
CYP3A4 [4]
  inhibition at 10 µM: 44%
Renin [5]
  IC50: 2 nM
[6]
  Ki: 12000 nM

## COCCCn1cc(CN(C(=O)[C@H]2CNCC[C@@H]2c2ccn(C)c(=O)c2)C2CC2)c2c(Br)cccc21
Renin [1]
  IC50: 0.07 nM
[2]
  bioavailability: 3%
CYP3A4 [3]
  activity % at 10 µM: 63%
CYP3A4 [4]
  inhibition at 10 µM: 48%
Renin [5]
  IC50: 0.57 nM
[6]
  Ki: 11000 nM

## COCCCc1cc(CN(C(=O)[C@H]2CNCC[C@@H]2c2ccn(C)c(=O)c2)C2CC2)cc(Br)c1C.Cl
[7]
  solubility: soluble

## COCCCc1cc(CN(C(=O)[C@H]2CNCC[C@@H]2c2ccn(C)c(=O)c2)C2CC2)cc(Br)c1C
[8]
  clearance: 67 mL/min/kg
[9]
  Vd: 4.5 L/kg
[10]
  half-life: 13.7 h
Rattus norvegicus [11]
  Activity: 14%
Liver microsomes [12]
  Activity: 34.5 pmolequiv
[13]
  clearance: 14 mL/min/kg
Canis familiaris [14]
  Activity: 0%
Canis familiaris [15]
  Activity: 4%
[16]
  AUC: 4.2 µM·h
[17]
  clearance: 16 mL/min/kg
Renin [1]
  IC50: 1 nM
[18]
  AUC: 2.1 µM·h
Cytochrome P450 3A4 [19]
  IC50: 6500 nM
[20]
  concentration at 0.5 h: 7.9 µM
[21]
  half-life: 5.2 h
[22]
  Vd: 4.8 L/kg
Rattus norvegicus [23]
  Activity: 16%
Rattus norvegicus [24]
  Activity: 35 mmHg
[25]
  concentration at 1.5 h: 9.3 µM
CYP3A4 [3]
  activity % at 10 µM: 22%
[26]
  AUC: 0.9 µM·h
[27]
  Vd: 17 L/kg
Rattus norvegicus [28]
  Time: 24 h
CYP3A4 [4]
  inhibition at 10 µM: 0%
Cytochrome P450 3A4 [29]
  IC50: 20000 nM
[30]
  bioavailability: 14%
[31]
  bioavailability: 30%
[32]
  bioavailability: 36%
[33]
  half-life: 7.8 h
Renin [5]
  IC50: 2.4 nM
Canis familiaris [34]
  Activity: 5%
Cytochrome P450 3A4 [35]
  IC50: 16000 nM
Liver microsomes [36]
  Activity: 8.3 pmolequiv
[6]
  Ki: 18000 nM

## COCCCn1cc(CN(C(=O)[C@H]2CNCC[C@@H]2c2ccn(C)c(=O)c2)C2CC2)c2ccccc21
[37]
  IC50: > 30000 nM
Rattus norvegicus [11]
  Activity: 30%
Canis familiaris [14]
  Activity: 6%
Canis familiaris [15]
  Activity: 12%
Renin [1]
  IC50: 2.3 nM
[20]
  concentration at 0.5 h: 12.7 µM
Rattus norvegicus [23]
  Activity: 23%
[25]
  concentration at 1.5 h: 25 µM
[38]
  IC50: > 30000 nM
CYP3A4 [4]
  inhibition at 10 µM: 45%
[39]
  bioavailability: 8%
Renin [5]
  IC50: 5.2 nM
Canis familiaris [34]
  Activity: 14%

## Cn1ccc([C@H]2CCNC[C@@H]2C(=O)N(Cc2c[nH]c3cccc(F)c23)C2CC2)cc1=O
Renin [1]
  IC50: 12 nM
[2]
  bioavailability: 0%
CYP3A4 [3]
  activity % at 10 µM: 74%
CYP3A4 [4]
  inhibition at 10 µM: 0%
Renin [5]
  IC50: 8.4 nM
[6]
  Ki: > 29000 nM

## Cn1ccc([C@H]2CCNC[C@@H]2C(=O)N(Cc2cn(Cc3ccncc3)c3cccc(F)c23)C2CC2)cc1=O
Renin [1]
  IC50: 0.24 nM
[2]
  bioavailability: 0%
CYP3A4 [3]
  activity % at 10 µM: 44%
CYP3A4 [4]
  inhibition at 10 µM: 29%
Renin [5]
  IC50: 0.53 nM
[6]
  Ki: 15000 nM

## COCCCc1cc(Cl)c(Cl)c(CN(C(=O)[C@H]2CNCC[C@@H]2c2ccn(C)c(=O)c2)C2CC2)c1
Rattus norvegicus [11]
  Activity: 54%
Canis familiaris [14]
  Activity: 10%
Canis familiaris [15]
  Activity: 33%
Renin [1]
  IC50: 0.3 nM
[20]
  concentration at 0.5 h: 7.4 µM
Rattus norvegicus [23]
  Activity: 35%
[25]
  concentration at 1.5 h: 15 µM
CYP3A4 [3]
  activity % at 10 µM: 53%
CYP3A4 [4]
  inhibition at 10 µM: 16%
[31]
  bioavailability: 24%
Renin [5]
  IC50: 1.3 nM
Canis familiaris [34]
  Activity: 50%
[6]
  Ki: 4800 nM

## Cn1ccc([C@H]2CCNC[C@@H]2C(=O)N(Cc2cn(Cc3ccccc3)c3cccc(F)c23)C2CC2)cc1=O
Renin [1]
  IC50: 0.02 nM
[2]
  bioavailability: 16%
CYP3A4 [3]
  activity % at 10 µM: 19%
CYP3A4 [4]
  inhibition at 10 µM: 43%
Renin [5]
  IC50: 0.62 nM
